Measured values reported in ChEMBL document CHEMBL4196214, “Inhibition of p53-Murine Double Minute 2 (MDM2) Interactions with 3,3'-Spirocyclopentene Oxindole Derivatives” (J Med Chem, 2018).
One block for each compound: values may come before it. Active and inactive are the calls of the source. The calls are words filed in the database; no cut-off is given here.

How the values were obtained:
[1] = biological target: Tumour suppressor p53/oncoprotein Mdm2 (Homo sapiens, UniProt Q00987); assay: Inhibition of human MDM2 (1 to 125 residues) and p53 (unknown origin) interaction pre-incubated for 20 mins before peptide-2-biot addition and measured after 3 hrs by HTRF assay; assay type: protein assay
Chain of Tumour suppressor p53/oncoprotein Mdm2 (P04637 whole entry, the tested form may be a part): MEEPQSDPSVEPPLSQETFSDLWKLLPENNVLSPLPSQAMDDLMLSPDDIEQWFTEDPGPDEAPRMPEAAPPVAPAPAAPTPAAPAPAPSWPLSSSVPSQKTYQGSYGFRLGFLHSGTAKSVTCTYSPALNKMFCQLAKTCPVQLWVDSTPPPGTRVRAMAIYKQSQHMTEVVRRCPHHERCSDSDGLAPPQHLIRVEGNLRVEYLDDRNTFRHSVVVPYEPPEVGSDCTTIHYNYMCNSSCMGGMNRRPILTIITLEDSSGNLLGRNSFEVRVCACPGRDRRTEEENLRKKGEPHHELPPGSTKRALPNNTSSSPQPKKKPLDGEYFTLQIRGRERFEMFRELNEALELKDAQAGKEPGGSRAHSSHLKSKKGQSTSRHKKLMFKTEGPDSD
Chain of Tumour suppressor p53/oncoprotein Mdm2 (Q00987 whole entry, the tested form may be a part): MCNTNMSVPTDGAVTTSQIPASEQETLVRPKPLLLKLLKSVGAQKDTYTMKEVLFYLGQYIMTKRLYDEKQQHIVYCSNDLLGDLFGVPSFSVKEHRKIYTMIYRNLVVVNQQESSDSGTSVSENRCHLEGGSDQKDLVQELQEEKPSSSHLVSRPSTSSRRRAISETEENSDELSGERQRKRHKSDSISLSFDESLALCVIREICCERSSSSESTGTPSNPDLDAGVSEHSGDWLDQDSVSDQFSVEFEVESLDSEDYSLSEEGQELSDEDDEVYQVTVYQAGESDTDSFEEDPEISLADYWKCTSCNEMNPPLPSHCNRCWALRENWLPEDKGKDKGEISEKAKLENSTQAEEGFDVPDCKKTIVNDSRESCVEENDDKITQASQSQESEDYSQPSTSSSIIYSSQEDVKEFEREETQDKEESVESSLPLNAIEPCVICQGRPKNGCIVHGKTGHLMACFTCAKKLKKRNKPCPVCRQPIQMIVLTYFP

HCT-116 [2] = assay: Antiproliferative activity against p53 -/- human HCT116 cells incubated for 72 hrs by MTS assay; assay type: functional, cell-based; details: HCT-116, 72 h
In short: (§1)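 Cells treated with compound for 72 h; IC50 fitted to polynomial curves from three separate experiments, reported as average with standard deviation. HCT116 p53 −/− is an isogenic p53 knockout line. H1299 carries a homozygous partial deletion of the p53 gene and expresses no p53 protein.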

HCT-116 [3] = assay: Antiproliferative activity against human HCT116 cells expressing wild type p53 incubated for 72 hrs by MTS assay; assay type: functional, cell-based; details: HCT-116, 72 h; in short: as §1
SJSA-1 = assay: Antiproliferative activity against human SJSA1 cells expressing wild type p53 incubated for 72 hrs by MTS assay; assay type: functional, cell-based; details: SJSA-1, 72 h; in short: as §1
NCI-H1299 = assay: Antiproliferative activity against p53 -/- human NCI-H1299 cells incubated for 72 hrs by MTS assay; assay type: functional, cell-based; details: NCI-H1299, 72 h; in short: as §1
[4] = biological target: T1, Tumour suppressor p53/oncoprotein Mdm2 (Homo sapiens) (UniProt P04637+Q00987); assay: Inhibition of MDM2/p53 interaction in human HCT116 cells deficient in p53 assessed as increase in p21 protein levels at 10 uM incubated for 6 hrs by Western blot method; assay type: cell-based
T1 sequence (P04637 whole entry, looked up): as the sequence (P04637 whole entry, the tested form may be a part) above
T1 sequence (Q00987 whole entry, looked up): as the sequence (Q00987 whole entry, the tested form may be a part) above
In short: (§2)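 HCT116 cells, p53 +/+ and isogenic p53 −/−, treated with compound at 10 μM for 6 h. Lysates probed by Western blot for p53, MDM2 and p21 protein levels. Actin served as the loading control.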

[5] = biological target: T1, Tumour suppressor p53/oncoprotein Mdm2 (Homo sapiens); assay: Inhibition of MDM2/p53 interaction in human HCT116 cells deficient in p53 assessed as increase in p53 activation at 10 uM incubated for 6 hrs by Western blot method; assay type: cell-based; in short: as §2
[6] = biological target: T1, Tumour suppressor p53/oncoprotein Mdm2 (Homo sapiens); assay: Inhibition of MDM2/p53 interaction in human HCT116 cells expressing wild type p53 assessed as increase in p21 protein levels at 10 uM incubated for 6 hrs by Western blot method; assay type: cell-based; in short: as §2
[7] = biological target: T1, Tumour suppressor p53/oncoprotein Mdm2 (Homo sapiens); assay: Inhibition of MDM2/p53 interaction in human HCT116 cells expressing wild type p53 assessed as increase in MDM2 protein levels at 10 uM incubated for 6 hrs by Western blot method; assay type: cell-based; in short: as §2
[8] = biological target: T1, Tumour suppressor p53/oncoprotein Mdm2 (Homo sapiens); assay: Inhibition of MDM2/p53 interaction in human HCT116 cells expressing wild type p53 assessed as increase in p53 activation at 10 uM incubated for 6 hrs by Western blot method; assay type: cell-based; in short: as §2
[9] = biological target: T1, Tumour suppressor p53/oncoprotein Mdm2 (Homo sapiens); assay: Inhibition of MDM2/p53 interaction in human HCT116 cells deficient in p53 assessed as increase in MDM2 protein levels at 10 uM incubated for 6 hrs by Western blot method; assay type: cell-based; in short: as §2

IC50 [1]: 3.38 µM
SMILES: CC(C)(C)C[C@@H]1C=C(C(=O)NCCN2CCOCC2)[C@@H](c2cccc(Cl)c2F)[C@]12C(=O)Nc1cc(Cl)ccc12 (racemic)

IC50 [1]: 0.739 µM
SMILES: CC(C)(C)C[C@H]1C=C(C(=O)NCCN2CCOCC2)[C@H](c2cccc(Cl)c2F)[C@]12C(=O)Nc1cc(Cl)ccc12 (racemic)

IC50 [1]: 0.35 µM
SMILES: CC(C)(C)C[C@@H]1C=C(C(=O)Nc2ccc(C(=O)O)cc2)[C@H](c2cccc(Cl)c2F)[C@]12C(=O)Nc1cc(Cl)ccc12 (racemic)

IC50 [1]: 0.619 µM
SMILES: CC(C)(C)C[C@@H]1C=C(C(=O)N[C@H]2CC[C@H](O)CC2)[C@H](c2cccc(Cl)c2F)[C@]12C(=O)Nc1cc(Cl)ccc12 (racemic)

IC50 [1]: 1.26 µM
SMILES: CC(C)(C)C[C@@H]1C=C(C(=O)N[C@H]2C[C@@](C)(O)C2)[C@H](c2cccc(Cl)c2F)[C@]12C(=O)Nc1cc(Cl)ccc12 (racemic)

IC50 [1]: 3.68 µM
SMILES: CC(C)(C)C[C@H]1C=C(C(=O)NCCN2CCOCC2)[C@@H](c2cccc(Cl)c2F)[C@]12C(=O)Nc1cc(Cl)ccc12 (racemic)

SMILES: CC(C)(C)C[C@@H]1C=C(C(=O)NCCN2CCOCC2)[C@H](c2cccc(Cl)c2F)[C@]12C(=O)Nc1cc(Cl)ccc12 (racemic)
IC50 [1]: 0.033 µM
IC50 (HCT-116 [2]): > 20 µM
IC50 (HCT-116 [3]): 4.84 µM
IC50 (SJSA-1): 7.5 µM
IC50 (NCI-H1299): > 20 µM

SMILES: CC(C)(C)C[C@@H]1C=C(C(=O)O)[C@H](c2cccc(Cl)c2F)[C@]12C(=O)Nc1cc(Cl)ccc12 (racemic)
IC50 [1]: 0.0101 µM
IC50 (HCT-116 [2]): > 20 µM
IC50 (HCT-116 [3]): 10.5 µM
IC50 (SJSA-1): 7.44 µM
IC50 (NCI-H1299): > 20 µM

SMILES: CC(C)(C)CC1C=C(C(=O)O)C(c2cccc(Cl)c2F)C12C(=O)Nc1cc(Cl)ccc12 (single isomer, unassigned; (+)) [listing 1 of 2 here]
IC50 [1]: 0.0031 µM
IC50 (HCT-116 [2]): > 20 µM
IC50 (HCT-116 [3]): 11.6 µM
IC50 (SJSA-1): 7.8 µM
IC50 (NCI-H1299): > 20 µM

IC50 [1]: 0.655 µM
SMILES: CC(C)(C)CC1C=C(C(=O)Nc2ccc(C(=O)O)cc2)C(c2cccc(Cl)c2F)C12C(=O)Nc1cc(Cl)ccc12 (single isomer, unassigned; (+))

IC50 [1]: 0.712 µM
SMILES: CC(C)(C)CC1C=C(C(=O)NC2CC(C)(O)C2)C(c2cccc(Cl)c2F)C12C(=O)Nc1cc(Cl)ccc12 (single isomer, unassigned; (+))

SMILES: CC(C)(C)CC1C=C(C(=O)NCCN2CCOCC2)C(c2cccc(Cl)c2F)C12C(=O)Nc1cc(Cl)ccc12 (single isomer, unassigned; (+)) [listing 1 of 2 here]
IC50 [1]: 0.0237 µM
IC50 (HCT-116 [2]): > 20 µM
IC50 (HCT-116 [3]): 2.92 µM
IC50 (SJSA-1): 0.96 µM
IC50 (NCI-H1299): 9.73 µM

IC50 [1]: 0.303 µM
SMILES: CC(C)(C)CC1C=C(C(=O)NC2CCC(O)CC2)C(c2cccc(Cl)c2F)C12C(=O)Nc1cc(Cl)ccc12 (single isomer, unassigned; (+))

SMILES: CC(C)(C)CC1C=C(C(=O)NCCN2CCOCC2)C(c2cccc(Cl)c2F)C12C(=O)Nc1cc(Cl)ccc12 (single isomer, unassigned; (+)) [listing 2 of 2 here]
inhibition [4]: inactive
inhibition [5]: inactive
inhibition [6]: Active
inhibition [7]: Active
inhibition [8]: Active
inhibition [9]: inactive

SMILES: CC(C)(C)CC1C=C(C(=O)O)C(c2cccc(Cl)c2F)C12C(=O)Nc1cc(Cl)ccc12 (single isomer, unassigned; (+)) [listing 2 of 2 here]
inhibition [4]: inactive
inhibition [5]: inactive
inhibition [6]: Active
inhibition [7]: Active
inhibition [8]: Active
inhibition [9]: inactive

IC50 [1]: 1.04 µM
SMILES: CC(C)(C)CC1C=C(C(=O)Nc2ccc(C(=O)O)cc2)C(c2cccc(Cl)c2F)C12C(=O)Nc1cc(Cl)ccc12 (single isomer, unassigned; (-))

IC50 [1]: 3.03 µM
SMILES: CC(C)(C)CC1C=C(C(=O)NC2CC(C)(O)C2)C(c2cccc(Cl)c2F)C12C(=O)Nc1cc(Cl)ccc12 (single isomer, unassigned; (-))

SMILES: CC(C)(C)CC1C=C(C(=O)NCCN2CCOCC2)C(c2cccc(Cl)c2F)C12C(=O)Nc1cc(Cl)ccc12 (single isomer, unassigned; (-))
IC50 [1]: 1.14 µM

IC50 [1]: 3.72 µM
SMILES: CC(C)(C)CC1C=C(C(=O)NC2CCC(O)CC2)C(c2cccc(Cl)c2F)C12C(=O)Nc1cc(Cl)ccc12 (single isomer, unassigned; (-))

SMILES: CC(C)(C)CC1C=C(C(=O)O)C(c2cccc(Cl)c2F)C12C(=O)Nc1cc(Cl)ccc12 (stereo in doubt; (-)-8')
IC50 [1]: 0.538 µM

SMILES: COc1ccc(C2=N[C@@H](c3ccc(Cl)cc3)[C@@H](c3ccc(Cl)cc3)N2C(=O)N2CCNC(=O)C2)c(OC(C)C)c1 [NUTLIN-3]
IC50 (HCT-116 [2]): > 20 µM
IC50 (HCT-116 [3]): 1.3 µM
IC50 (SJSA-1): 1.44 µM
IC50 (NCI-H1299): 10.4 µM
